Results as given in ChEMBL document CHEMBL1150054, “Studies on the synthesis of sesquiterpene lactones, 14. Syntheses of (-)-arbusclin D and (+)-4-EPI-arbusclin D: the stereochemical assignment of arbusclin D” (1992).
Activity calls are given as the source filed them. No cut-off for these calls is given here.

What was measured:
[1] = tested on: P388; assay: Growth inhibition of mouse P388 cells at 1 ug/mL after 48 hrs relative to control; format: functional; conditions: P388, 48 h, read-out: GI
Summary of the method: (§1)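 P-388 murine lymphocytic leukemia cells incubated with compound 48 h at 37° under humidified 5% CO2; cells counted by Coulter counter. Inhibitory ratio (%) = (1 − (T − C0)/(C − C0)) × 100, where T is the count with compound, C the count without compound and C0 the count at culture start.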

[2] = tested on: P388; assay: Growth inhibition of mouse P388 cells at 0.1 ug/mL after 48 hrs relative to control; format: functional; conditions: P388, 48 h, read-out: GI; summary of the method: as §1
[3] = tested on: P388; assay: Growth inhibition of mouse P388 cells at 0.01 ug/mL after 48 hrs relative to control; format: functional; conditions: P388, 48 h, read-out: GI; summary of the method: as §1
[4] = tested on: Brassica juncea; assay: Growth regulatory activity in Brassica juncea assessed as complete inhibition of stem growth at 1000 ppm after 10 days; format: functional, organism-based
[5] = tested on: Brassica juncea; assay: Growth regulatory activity in Brassica juncea assessed as complete inhibition of root growth at 1000 ppm after 10 days; format: functional, organism-based
[6] = tested on: Brassica juncea; assay: Growth regulatory activity in Brassica juncea assessed as complete inhibition of root growth at 500 ppm after 10 days; format: functional, organism-based
[7] = tested on: Cucumis sativus; assay: Growth regulatory activity in Cucumis sativus assessed as complete inhibition of stem growth at 1000 ppm after 10 days; format: functional, organism-based
[8] = tested on: Cucumis sativus; assay: Growth regulatory activity in Cucumis sativus assessed as complete inhibition of stem growth at 500 ppm after 10 days; format: functional, organism-based
[9] = tested on: Cucumis sativus; assay: Growth regulatory activity in Cucumis sativus assessed as complete inhibition of root growth at 500 ppm after 10 days; format: functional, organism-based
[10] = tested on: Echinochloa frumentacea; assay: Growth regulatory activity in Echinochloa frumentacea assessed as inhibition of stem growth at 500 ppm after 10 days; format: functional, organism-based
[11] = tested on: Brassica juncea; assay: Growth regulatory activity in Brassica juncea assessed as inhibition of stem growth at 500 ppm after 10 days; format: functional, organism-based
[12] = tested on: Cucumis sativus; assay: Growth regulatory activity in Cucumis sativus assessed as complete inhibition of stem growth at 250 ppm after 10 days; format: functional, organism-based
[13] = tested on: Cucumis sativus; assay: Growth regulatory activity in Cucumis sativus assessed as complete inhibition of root growth at 250 ppm after 10 days; format: functional, organism-based
[14] = tested on: Echinochloa frumentacea; assay: Growth regulatory activity in Echinochloa frumentacea assessed as complete inhibition of root growth at 500 ppm after 10 days; format: functional, organism-based
[15] = tested on: Echinochloa frumentacea; assay: Growth regulatory activity in Echinochloa frumentacea assessed as complete inhibition of root growth at 1000 ppm after 10 days; format: functional, organism-based
[16] = tested on: Echinochloa frumentacea; assay: Growth regulatory activity in Echinochloa frumentacea assessed as complete inhibition of stem growth at 1000 ppm after 10 days; format: functional, organism-based
[17] = tested on: Cucumis sativus; assay: Growth regulatory activity in Cucumis sativus assessed as complete inhibition of root growth at 1000 ppm after 10 days; format: functional, organism-based
[18] = tested on: Echinochloa frumentacea; assay: Growth regulatory activity in Echinochloa frumentacea assessed as inhibition of root growth at 500 ppm after 10 days; format: functional, organism-based
[19] = tested on: P388; assay: Growth inhibition of mouse P388 cells at 10 ug/mL after 48 hrs relative to control; format: functional; conditions: P388, 48 h, read-out: GI; summary of the method: as §1
[20] = tested on: Cucumis sativus; assay: Growth regulatory activity in Cucumis sativus assessed as inhibition of root growth at 500 ppm after 10 days; format: functional, organism-based
[21] = tested on: Brassica juncea; assay: Growth regulatory activity in Brassica juncea assessed as inhibition of root growth at 500 ppm after 10 days; format: functional, organism-based
[22] = tested on: Brassica juncea; assay: Growth regulatory activity in Brassica juncea assessed as inhibition of stem growth at 250 ppm after 10 days; format: functional, organism-based
[23] = tested on: Cucumis sativus; assay: Growth regulatory activity in Cucumis sativus assessed as complete inhibition of root growth at 100 ppm after 10 days; format: functional, organism-based
[24] = tested on: Echinochloa frumentacea; assay: Growth regulatory activity in Echinochloa frumentacea assessed as complete inhibition of root growth at 250 ppm after 10 days; format: functional, organism-based
[25] = tested on: Cucumis sativus; assay: Growth regulatory activity in Cucumis sativus assessed as inhibition of stem growth at 250 ppm after 10 days; format: functional, organism-based
[26] = tested on: Brassica juncea; assay: Growth regulatory activity in Brassica juncea assessed as inhibition of root growth at 250 ppm after 10 days; format: functional, organism-based
[27] = tested on: Echinochloa frumentacea; assay: Growth regulatory activity in Echinochloa frumentacea assessed as inhibition of root growth at 1000 ppm after 10 days; format: functional, organism-based
[28] = tested on: Echinochloa frumentacea; assay: Growth regulatory activity in Echinochloa frumentacea assessed as inhibition of stem growth at 1000 ppm after 10 days; format: functional, organism-based
[29] = tested on: Cucumis sativus; assay: Growth regulatory activity in Cucumis sativus assessed as inhibition of root growth at 250 ppm after 10 days; format: functional, organism-based
[30] = tested on: Brassica juncea; assay: Growth regulatory activity in Brassica juncea assessed as inhibition of root growth at 1000 ppm after 10 days; format: functional, organism-based
[31] = tested on: Brassica juncea; assay: Growth regulatory activity in Brassica juncea assessed as complete inhibition of stem growth at 500 ppm after 10 days; format: functional, organism-based
[32] = tested on: Brassica juncea; assay: Growth regulatory activity in Brassica juncea assessed as complete inhibition of root growth at 250 ppm after 10 days; format: functional, organism-based
[33] = tested on: Cucumis sativus; assay: Growth regulatory activity in Cucumis sativus assessed as inhibition of stem growth at 100 ppm after 10 days; format: functional, organism-based
[34] = tested on: Cucumis sativus; assay: Growth regulatory activity in Cucumis sativus assessed as inhibition of root growth at 100 ppm after 10 days; format: functional, organism-based
[35] = tested on: Echinochloa frumentacea; assay: Growth regulatory activity in Echinochloa frumentacea assessed as complete inhibition of stem growth at 500 ppm after 10 days; format: functional, organism-based
[36] = tested on: Echinochloa frumentacea; assay: Growth regulatory activity in Echinochloa frumentacea assessed as inhibition of stem growth at 250 ppm after 10 days; format: functional, organism-based

Row | SMILES | inhibition of growth at 1 µg/mL [1] [%] | inhibition of growth at 0.1 µg/mL [2] [%] | Activity [4] | Activity [5] | Activity [6] | Activity [7] | Activity [8] | Activity [9] | Activity [14] | Activity [15] | Activity [16] | Activity [17] | inhibition of growth at 10 µg/mL [19] [%] | Activity [20] | further results
1 | COc1cccc2c1C(=O)c1c(O)c3c(c(O)c1C2=O)C[C@@](O)(C(=O)CO)C[C@@H]3O[C@H]1C[C@H](N)[C@H](O)[C@H](C)O1 [DOXORUBICIN] | 105 | 99 | – | – | – | – | – | – | – | – | – | – | – | – | inhibition of growth at 0.01 µg/mL [3]: 38%
2 | C[C@@H]1C(=O)O[C@H]2C1CC[C@@]1(C)CCC[C@@](C)(O)[C@H]21 (stereo not given in full) | – | – | Active | Active | Active | Active | Active | Active | Active | Active | Active | Active | – | – | Activity [10]: Active; Activity [11]: Active; Activity [12]: Active; Activity [13]: Active
3 | C[C@]12CCC[C@@](C)(O)[C@@H]1[C@H]1OC(=O)C(CBr)=C1CC2 | 44 | 3 | Active | Active | – | Active | – | – | – | Active | Active | – | 102 | Active | Activity [18]: Active; Activity [21]: Active
4 | C[C@]12CCC[C@@](C)(O)[C@@H]1[C@H]1OC(=O)C(CCl)=C1CC2 | 65 | 26 | Active | Active | Active | Active | Active | Active | Active | Active | Active | Active | 103 | – | Activity [22]: Active; Activity [10]: Active; Activity [11]: Active; Activity [13]: Active; Activity [23]: Active; Activity [24]: Active; Activity [25]: Active; Activity [26]: Active
5 | C[C@]12CCC[C@@](C)(O)[C@@H]1[C@H]1OC(=O)C(CO)=C1CC2 | – | – | – | – | – | – | – | – | – | – | – | Active | – | Active | Activity [27]: Active; Activity [28]: Active; Activity [29]: Active; Activity [30]: Active
6 | C=C1C(=O)O[C@@H]2[C@@H]3[C@](C)(CCC[C@@]3(C)O)CC[C@@H]12 [ARBUSCULIN A] | 45 | 2 | Active | Active | Active | Active | Active | Active | Active | Active | Active | Active | 101 | Active | Activity [31]: Active; Activity [22]: Active; Activity [32]: Active; Activity [33]: Active; Activity [34]: Active; Activity [35]: Active; Activity [29]: Active; Activity [25]: Active
7 | CC(=O)OCC1=C2CC[C@@]3(C)CCC[C@@](C)(O)[C@@H]3[C@H]2OC1=O | – | – | Active | Active | – | – | – | – | – | – | – | – | – | – | Activity [36]: Active
